Experimental data taken from ChEMBL document CHEMBL1177863, “Diorganotin(IV) derivatives of ONO tridentate Schiff base: synthesis, crystal structure, in vitro antimicrobial, anti-leishmanial and DNA binding studies” (Eur J Med Chem, 2010).
Converted amounts (≈) assume the structure as drawn.

Experiments:
Trichophyton longifusum = experiment: Antifungal activity against Trichophyton longifusum ATCC 22397 at 200 ug/ml by agar tube dilution test; format: functional
Fusarium solani = experiment: Antifungal activity against Fusarium solani ATCC 11712 at 200 ug/ml by agar tube dilution test; format: functional
Microsporum canis = experiment: Antifungal activity against Microsporum canis ATCC 9865 at 200 ug/ml by agar tube dilution test; format: functional
Nakaseomyces glabratus = experiment: Antifungal activity against Candida glabrata ATCC 90030 at 200 ug/ml by agar tube dilution test; format: functional
Candida albicans = experiment: Antifungal activity against Candida albicans ATCC 2192 at 200 ug/ml by agar tube dilution test; format: functional
Aspergillus flavus = experiment: Antifungal activity against Aspergillus flavus ATCC 1030 at 200 ug/ml by agar tube dilution test; format: functional
Leishmania major = experiment: Antileishmanial activity against Leishmania major MHOM/PK/88/DESTO promastigotes by alamar blue assay; format: functional, organism-based
[1] = Toxicity against Artemia salina nauplii larvae; format: organism-based; details: in vivo, read-out: LD50 (the source's name)
In short: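 Brine shrimp lethality bioassay. LD50 was derived from the mortality data by Finney's probit analysis.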

Bacillus subtilis = experiment: Antibacterial activity against Bacillus subtilis ATCC 11774 […] by agar well-diffusion method; format: functional
In short: (§1)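 Test compounds dissolved in DMSO at 1 mg mL-1 and applied in agar wells; imipenem reference at 10 mg/disc. Inhibition zone diameter was read and graded as 3-6 mm non-significant, 7-9 mm low, 10-12 mm good, and >12 mm significant.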

Staphylococcus aureus = experiment: Antibacterial activity against Staphylococcus aureus ATCC 25923 […] by agar well-diffusion method; format: functional; in short: as §1
Pseudomonas aeruginosa = experiment: Antibacterial activity against Pseudomonas aeruginosa ATCC 10145 […] by agar well-diffusion method; format: functional; in short: as §1
Salmonella enterica = experiment: Antibacterial activity against Salmonella typhi ATCC 10749 at 10 mg/disk by agar well-diffusion method; format: functional, Salmonella enterica subsp. enterica serovar Typhi
In short: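 Agar well-diffusion assay with compounds at 1 mg mL-1 in DMSO. Imipenem served as the reference disc. The read-out is the inhibition zone diameter in mm, graded as 3-6 non-significant, 7-9 low, 10-12 good and >12 significant.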

Shigella flexneri = experiment: Antibacterial activity against Shigella flexneri ATCC 10782 […] by agar well-diffusion method; format: functional; in short: as §1
Escherichia coli = experiment: Antibacterial activity against Escherichia coli ATCC 11229 […] by agar well-diffusion method; format: functional; in short: as §1

In the case of `O=CN/N=C/c1ccccc1O`, the inhibition at 200 µg/mL (Trichophyton longifusum) is reported as 0%, the inhibition at 200 µg/mL (Fusarium solani) is reported as 0% and the inhibition at 200 µg/mL (Microsporum canis) is reported as 0%. For the same compound, the inhibition at 200 µg/mL (Nakaseomyces glabratus) was 0%, the inhibition at 200 µg/mL (Candida albicans) was 0% and the inhibition at 200 µg/mL (Aspergillus flavus) was 40%. For the same compound, the IC50 (Leishmania major) was 24 µg/mL (≈ 146 µM).

Work on `COc1cc([C@@H]2c3cc4c(cc3[C@@H](O[C@@H]3O[C@@H]5CO[C@@H](C)O[C@H]5[C@H](O)[C@H]3O)[C@H]3COC(=O)[C@H]23)OCO4)cc(OC)c1O` [ETOPOSIDE] yielded an LC50 [1] of 7.46 µg/mL (≈ 12.7 µM).

With `C[C@@H](O)[C@H]1C(=O)N2C(C(=O)O)=C(SCCNC=N)C[C@H]12` [IMIPENEM ANHYDROUS] the “diameter of the inhibition zone (DIZ)” value (Bacillus subtilis) was 37 mm, the “diameter of the inhibition zone (DIZ)” value (Staphylococcus aureus) was 26 mm and the “diameter of the inhibition zone (DIZ)” value (Pseudomonas aeruginosa) was 32 mm. For the same compound, the “diameter of the inhibition zone (DIZ)” value (Salmonella enterica) was 30 mm, the “diameter of the inhibition zone (DIZ)” value (Shigella flexneri) was 36 mm and the “diameter of the inhibition zone (DIZ)” value (Escherichia coli) was 30 mm.
